# Screens deposited in PubChem BioAssay by several laboratories.
# Jurkat tox 60K = cytotoxicity toward Jurkat T cells, primary screen, cytotoxicity control, cell-based, Jurkat E6.1, 60K MLSMR library; Jurkat E6.1 viability, ATP luminescence, 48 h; inhibition, % at 4 µM; 56,000 tested, 1.2% active;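 active means inhibition above the mean inhibition of all tested compounds plus 3 SD, cut at about 28% in these data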
# Fibroblast inh = antiproliferative effect on LL 47 fibroblasts – human, LL 47 cells, CellTiter-Glo luminescence, primary screen | LL 47 human lung fibroblast viability, ATP luminescence; active compounds read low | viability, % at 10 µM | 85,000 tested, 1.1% active | AID 719, 2007;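 active means viability at or below 50% in the single dose screen; inactive means viability above 50%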;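 further: compound exposure lasted 72 h before the ATP readout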
#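 Material: human LL 47 lung fibroblast cells; quantity: 1,150 cells/well; medium: IMEM plus 15% FBS; doses: 0.1% DMSO in all compound wells; timing: overnight attachment after seeding, then 72 h compound exposure at 37 °C; detection: CellTiter-Glo luminescence; measure: % viability of median cell-only signal; controls: cell-only wells, no compound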
# E coli WT exp = growth inhibitors of wild-type E. coli, primary screen, strain BW25113, expanded library, OD600 | OD600 absorbance | growth inhibition, % at 100 µM | 98,000 tested, 0.15% active;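 active means growth inhibition above about 50% at one test dose, limit read from the data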;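 further: growth measured after 20 h incubation at 37 °C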
# Ecoli tolC = growth inhibitors of E. coli tolC mutant, primary screen, strain BW25113 ΔtolC::kan, 384-well; growth inhibition, % at 10 µM (by protocol); OD615; 65,000 tested, 2.2% active;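 active means growth inhibition at or above a cutoff equal to the mean over every tested compound plus 3 SD, cut at about 60% in these data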;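 further: growth measured after 20 h incubation at 37 °C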
#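 Assay system: tolC-deleted E. coli BW25113. Medium: kanamycin-containing LB broth (50 µg/mL). Dosing: 10 µM final, single dose. Timing: bacterial growth with compound for 20 h at 37 °C. Detection: A615 absorbance measurement. Read-out basis: growth inhibition in percent.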
# H69AR inhibit = proliferation blockers of H69AR lung cancer cells, primary screen, cell-based, human, 86K library; viability, % at 10 µM; H69AR lung tumor viability, ATP luminescence, 72 h; active compounds read low; AID 598, 2007; 85,000 tested, 6% active;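 active means viability at or below 40%; inactive means viability above 40%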;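 further: multidrug resistant small cell line overexpressing MRP-1 efflux transporter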
# HUVEC prolif 384 = inhibitors of HUVEC proliferation, primary screen, cell-based, 384-well | 86,000 tested, 1.1% active | CellTiter-Glo luminescence, 72 h; active compounds read low | viability, % at 10 µM (by protocol) | AID 648, 2007;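 active means viability at or below 30%; inactive means viability above 30%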
# Numbers stand for hits; . = inactive; / = no result shown. Most compounds without a hit are left out; they make up all but 6.4% or so of the library.
SMILES,Jurkat tox 60K,Fibroblast inh,E coli WT exp,Ecoli tolC,H69AR inhibit,HUVEC prolif 384
Cc1cc(N=Cc2c(O)n(-c3ccc4c(c3)OCO4)c(=O)c3ccccc23)ccn1,.,.,.,.,21,.
COc1cccc(-c2nc(NCC3CCCO3)c3ccccc3n2)c1O (configuration not stated),/,.,.,.,32,.
Cc1ccc(C)c(NC(=O)c2ccccc2O)c1,.,.,.,80.5,19.2,.
O=C(CSc1nnnn1-c1ccc2c(c1)OCO2)NCc1cccs1,.,.,.,.,.,.
COc1ccc2c(c1)c(=O)oc1cc3oc(C)c(C)c3cc12,/,.,.,/,.,.
Clc1ccc(Cl)c(-c2nn3c(COc4ccccc4)nnc3s2)c1,.,.,.,96,.,.
CCOC(=O)c1cnc(-n2nc(C)cc2C)nc1N(CC)CC,.,.,.,63.2,36.1,.
O=C(CSC1=NCCS1)Nc1ccnc2ccccc12,29.3,.,.,.,.,.
CC(C)(C)OC(=O)N[C@@H](Cc1ccccc1)c1nnc(S(=O)(=O)Cc2ccccc2)o1,.,/,.,.,/,/
O=C(Nc1ccc(N2CCOCC2)c(Cl)c1)c1ccccc1F,/,.,.,/,.,.
Cc1ccccc1-c1noc(-c2ccc(O)cc2)n1,.,.,.,.,15,.
COc1cccc(CC(NC(C)=O)C(=O)NC2CCN(S(=O)(=O)c3ccc4ccccc4c3)CC2)c1 (configuration not stated),/,.,.,/,.,.
O=C1CC(Sc2ncccn2)C(=O)N1c1ccccc1 (configuration not stated),/,.,.,/,.,.
CCOC(=O)c1ccc(NC(=O)c2c(C)[nH]c(C(=O)OCC)c2C)cc1,.,49,.,.,.,.
COC(=O)N/N=C/c1ccc([N+](=O)[O-])o1,/,.,/,/,.,.
CCOC(=O)N1CCC2(CC1)C(C#N)=C(N)Oc1c2c(C)nn1-c1cccc(Cl)c1,.,.,.,.,.,.
COc1ccc(Cl)cc1NC(=O)Nc1cccc([N+](=O)[O-])c1C,/,/,.,/,/,/
CCCCCCc1cc2cc(-c3nnc(-c4ccccc4OC)o3)c(=O)oc2cc1O,/,.,.,/,3.0,.
CCCc1[nH][nH]c(=O)c1C(c1cccc(Cl)c1)C(C#N)C#N (configuration not stated),/,.,.,.,16.6,.
O=C(CSc1nnc(COc2ccccc2)n1Cc1ccco1)c1ccc(F)cc1,.,.,.,.,39,.
O=C1Nc2ccccc2/C1=C/C(=O)c1cccs1,/,34,.,/,0.7,.
CCN1CC=C2C(C#N)=C(N)C(C#N)(C#N)C(c3cc(Cl)ccc3Cl)C2C1 (configuration not stated),.,.,.,.,.,.
CCOC(=O)Cc1csc(NC(=O)COc2ccc(N(C)S(=O)(=O)c3cccs3)cc2)n1,/,.,.,.,.,.
CCOC(=O)c1cc(CC)sc1NC(=O)CCC(=O)O,.,.,.,.,.,.
CCCSc1nc(SCC(=O)NCc2ccccc2)c2c3c(sc2n1)COC(C)(C)C3,/,.,.,/,.,.
SMILES,Jurkat tox 60K,Fibroblast inh,E coli WT exp,Ecoli tolC,H69AR inhibit,HUVEC prolif 384
CCOc1cc(C(=O)Nc2ccc(S(=O)(=O)N3CCOCC3)cc2)cc(OCC)c1OCC,.,.,.,.,.,.
CCC(C)[C@@H](NC(=O)OC(C)(C)C)c1nnc(S(=O)(=O)Cc2cccc(C)c2)o1 (some centres not stated),.,6.2,.,.,1.6,.
CC(C)c1ccc(N(CC(=O)Nc2ccc(S(=O)(=O)N3CCOCC3)cc2)S(C)(=O)=O)cc1,/,.,.,/,30.2,.
O=C(c1ccc(Br)o1)N1CCN(c2ccc3nnc(-c4ccc(F)cc4)n3n2)CC1,/,.,.,/,.,.
Cc1cc(N2C(=O)C(=O)/C(=C(/O)c3ccc(F)cc3)C2c2cccc(Br)c2)no1 (configuration not stated),/,.,.,.,.,.
C/C(=C1/SC(N2CCCC2)=NC1=O)c1ccc(Br)cc1,.,.,.,.,.,.
C/C(=N/NC(=O)c1cccs1)c1ccc(NC(=O)COc2ccc(Cl)cc2)cc1,/,/,.,/,/,/
Cc1onc(-c2ccccc2)c1C(=O)N1CCCc2ccccc21,.,.,.,.,.,.
CCn1cc(C(=O)N2CCCc3ccccc32)c2cc(OC)c(OC)cc2c1=O,/,.,.,.,.,.
COc1ccc(N2C(=O)CC(Sc3nnc(-c4ccccc4)o3)C2=O)cc1 (configuration not stated),.,2.2,.,.,1.4,.
CCC(CCC(=O)Nc1ccc(S(N)(=O)=O)cc1)C(=O)O (configuration not stated),/,.,.,/,.,.
CCN(c1ccccc1)S(=O)(=O)c1ccc(NC(=S)NC(=O)c2ccc(Br)o2)cc1,/,/,.,/,/,/
COc1ccc(OC)c(S(=O)(=O)NCCc2ccccc2)c1,.,.,.,.,.,.
CCn1c2ccccc2c2cc(C3C(C#N)=C(N)Oc4n[nH]c(COC)c43)ccc21 (configuration not stated),.,.,.,71,.,5.6
C/C(=N\N=C\c1ccccc1)c1nnn(-c2nonc2N)c1C,/,/,.,/,/,/
Cc1ccsc1/C=C/C1=Cc2c(sc(NC(=O)CSc3n[nH]c(N)n3)c2C#N)C(C)(C)C1,/,.,.,/,1.7,15
CN(C)C(=C(C#N)C#N)N1CCN(c2ccc(Cl)c(Cl)c2)CC1,/,/,.,/,/,/
COc1cc(Nc2nnc(C)s2)c(Cl)cc1Cl,/,.,.,/,.,.
CC(C)(C)c1ccc(C(=O)C=[N+]=[N-])cc1,/,.,.,.,.,.
NS(=O)(=O)c1ccc(CCNc2ncnc3sccc23)cc1,84.8,.,.,.,.,.
CCC(=O)N1c2ccccc2NC2=C(C(=O)CCC2)C1c1ccc(N(C)C)cc1 (configuration not stated),.,.,.,.,.,.
Cc1c(C(=O)NCCC2=CCCCC2)cccc1[N+](=O)[O-],/,/,.,/,/,/
Cc1ccccc1S(=O)(=O)Cc1ccc(C(=O)N2CCN(c3ccc(F)cc3)CC2)o1,.,.,.,.,34,.
O=C(CSc1nc(O)c(Cc2ccccc2)c(=O)n1-c1ccccc1)N1CCOCC1,/,.,.,/,.,.
CC(C)(C)Nc1nc(NC(C)(C)C)nc(-n2ccnc2)n1,.,.,.,.,30.7,.
c1ccc(-c2n[nH]c(-c3ccccn3)n2)cc1,/,.,.,/,.,.
Cc1cccc(NC(=O)c2ccccc2O)c1C,/,.,.,.,.,.
COC(=O)C1(c2ccccc2)NC(c2cccs2)C2C(=O)N(c3ccccc3)C(=O)C21 (configuration not stated),/,.,/,/,.,.
CC(=O)N1CCc2cc(S(=O)(=O)CCC(=O)Nc3c(C)n(C)n(-c4ccccc4)c3=O)ccc21,.,/,.,.,.,.
Oc1cc2c(cc1CN1CCN(c3cccc(C(F)(F)F)c3)CC1)CCC2,/,.,.,/,.,.
